Activity calls are given as the source filed them.
Experiments:
[1] = biological target: Norepinephrine transporter (Rattus norvegicus, UniProt Q9WTR4); assay: Inhibition of uptake of tritiated norepinephrine (NE) in rat synaptosomes; type: subcellular, Brain
[2] = biological target: Sodium-dependent dopamine transporter (Rattus norvegicus, UniProt P23977); assay: Inhibition of the uptake of tritiated dopamine (DA) in rat synaptosomes; type: subcellular, Brain
[3] = biological target: T1, Adrenergic receptor alpha-1 (Rattus norvegicus, UniProt P15823+P23944+P43140); assay: Binding affinity towards alpha-1 adrenergic receptor; type: protein assay
T1 sequence (P15823 whole entry): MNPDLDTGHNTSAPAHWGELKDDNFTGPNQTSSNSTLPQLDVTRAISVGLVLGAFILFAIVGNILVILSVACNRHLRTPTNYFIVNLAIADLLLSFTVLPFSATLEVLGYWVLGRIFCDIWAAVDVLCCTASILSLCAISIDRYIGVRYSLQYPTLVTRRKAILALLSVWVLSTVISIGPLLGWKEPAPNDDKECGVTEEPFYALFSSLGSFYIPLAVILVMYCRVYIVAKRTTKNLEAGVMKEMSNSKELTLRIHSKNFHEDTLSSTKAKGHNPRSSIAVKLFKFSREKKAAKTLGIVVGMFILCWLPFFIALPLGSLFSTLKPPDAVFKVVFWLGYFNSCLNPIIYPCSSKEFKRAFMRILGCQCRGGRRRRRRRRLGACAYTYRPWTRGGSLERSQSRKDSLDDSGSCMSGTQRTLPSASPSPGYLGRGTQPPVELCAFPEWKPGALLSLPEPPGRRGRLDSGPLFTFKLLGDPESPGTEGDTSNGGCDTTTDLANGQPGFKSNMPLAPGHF
T1 sequence (P23944 whole entry): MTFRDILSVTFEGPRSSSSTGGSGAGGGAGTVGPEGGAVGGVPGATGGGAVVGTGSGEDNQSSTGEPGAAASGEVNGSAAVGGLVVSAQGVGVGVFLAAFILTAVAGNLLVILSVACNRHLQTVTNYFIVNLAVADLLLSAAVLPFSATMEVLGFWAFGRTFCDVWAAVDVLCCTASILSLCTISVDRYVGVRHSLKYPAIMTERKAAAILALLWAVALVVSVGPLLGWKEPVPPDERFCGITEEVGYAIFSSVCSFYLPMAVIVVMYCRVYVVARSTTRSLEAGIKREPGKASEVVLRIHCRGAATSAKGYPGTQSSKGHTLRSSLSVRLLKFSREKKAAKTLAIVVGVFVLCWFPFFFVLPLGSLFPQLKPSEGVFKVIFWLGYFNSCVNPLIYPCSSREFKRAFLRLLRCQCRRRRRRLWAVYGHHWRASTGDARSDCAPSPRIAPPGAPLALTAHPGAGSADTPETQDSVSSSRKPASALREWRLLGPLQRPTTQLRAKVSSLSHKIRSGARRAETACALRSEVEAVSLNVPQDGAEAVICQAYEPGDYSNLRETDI
T1 sequence (P43140 whole entry): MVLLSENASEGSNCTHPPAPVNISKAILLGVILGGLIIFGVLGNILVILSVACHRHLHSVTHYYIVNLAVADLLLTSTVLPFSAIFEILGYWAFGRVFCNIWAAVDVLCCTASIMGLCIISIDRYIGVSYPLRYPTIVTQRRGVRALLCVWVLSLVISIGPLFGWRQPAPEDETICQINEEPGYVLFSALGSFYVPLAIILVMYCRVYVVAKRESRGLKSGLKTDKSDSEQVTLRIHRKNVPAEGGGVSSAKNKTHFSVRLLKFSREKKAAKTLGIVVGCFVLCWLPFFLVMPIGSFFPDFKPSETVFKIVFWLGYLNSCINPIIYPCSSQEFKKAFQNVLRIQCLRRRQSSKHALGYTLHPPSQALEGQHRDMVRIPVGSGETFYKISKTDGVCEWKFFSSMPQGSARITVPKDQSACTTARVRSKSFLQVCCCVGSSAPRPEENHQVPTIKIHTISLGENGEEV

[4] = biological target: Adrenergic receptor alpha-2 (Rattus norvegicus) (UniProt P22086+P19328+P22909); assay: Binding affinity towards alpha-2 adrenergic receptor at 1.0 uM concentration; type: protein assay
Mus musculus [5] = organism: Mus musculus; assay: Antagonism of tetrabenazine (TBZ)-induced depression measured in mice by motor activity; type: functional; conditions: Mus musculus; read-out: ED50
Method in brief: (§1)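 Nonfasted male Swiss Webster mice, 18–24 g, ten per dose level and in saline controls. Test compound given ip 30 min before tetrabenazine 32 mg/kg ip; dose expressed as free base. Motor activity and ptosis scored. Control response ≤90% corrected by Abbott's formula.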

[6] = biological target: Serotonin 1 (5-HT1) receptor (Rattus norvegicus) (UniProt P28564+P30940+P19327+P28565); assay: Binding affinity towards serotonin S1 receptor at 1.0 uM; type: protein assay
Method in brief: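 Rat brain crude synaptic membranes in 20 mM NaHEPES pH 7.5. Ligands: α1 cortex […] 0.4 nM, nonspecific with (-)-NE 100 μM, 30 min at 25 °C. […] D2 striatum [3H]spiperone 0.05 nM with (+)-butaclamol 1 μM, 45 min at 37 °C. S1 cortex [3H]5-HT 1 nM plus glutathione and MgCl2, with 5-HT 10 μM, 20 min at 37 °C. […] Samples filtered on GF/B and counted.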

D(2) dopamine receptor = D(2) dopamine receptor (Rattus norvegicus, UniProt P61169); assay: Binding affinity towards Dopamine receptor D2
[7] = biological target: Muscarinic acetylcholine receptor (Rattus norvegicus) (UniProt P08482+P08483+P08485+P08911+P10980); assay: Binding affinity towards Muscarinic acetylcholine receptor at 1.0 uM concentration; type: protein assay
Mus musculus [8] = organism: Mus musculus; assay: Antagonism of tetrabenazine (TBZ)-induced depression in mice measured for ptosis; type: functional; conditions: Mus musculus; read-out: ED50; method in brief: as §1
Mus musculus [9] = organism: Mus musculus; assay: Gross behavioral effects ascertained in mice; W indicates weak stimulant or depressant activity of little significance.; type: functional, organism-based
Method in brief: (§2)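 Male Swiss Webster mice, 18–24 g, three per dose, given ip doses of 1, 3, 10, 30, 100 and 300 mg/kg. Observed for gross behavior and held for 4 days. Scored as weak (W), stimulant (S), depressant (D) or convulsant (C).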

D(1A) dopamine receptor = D(1A) dopamine receptor (Rattus norvegicus, UniProt P18901); assay: Binding affinity towards Dopamine receptor D1
[10] = biological target: Serotonin 2 (5-HT2) receptor (Rattus norvegicus, UniProt P30994+P08909+P14842); assay: Binding affinity towards 5-hydroxytryptamine 2 receptor; type: protein assay
Mus musculus [11] = organism: Mus musculus; assay: Gross behavioral effects ascertained in mice; W/C indicates weak stimulant or depressant activity of little significance/ overt convulsant; type: functional, organism-based
Method in brief: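 Male Swiss Webster albino mice, 18–24 g, three per dose, given ip 1, 3, 10, 30, 100 and 300 mg/kg. Gross behaviour observed and held 4 days. Estimated LD50 range from lethality count on day 4. Scored as weak stimulant/depressant, significant stimulant, significant depressant or overt convulsant.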

Mus musculus [12] = assay: (§3) Ability to antagonise intraperitoneal dose; inactive (<10% antagonism) at 30 mgjkg is represented as I-30.; type: functional, organism-based; method in brief: as §1
[13] = biological target: Norepinephrine transporter (Rattus norvegicus) (UniProt Q9WTR4); assay: Ability to inhibit the uptake of [3H]norepinephrine (NE) 0.1 uM concentration at rat brain synaptosomes; type: functional, subcellular
Method in brief: (§4)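 Male Wistar rat brain synaptosomes (P2 fraction): hypothalamus for NE, striatum for DA, cerebral cortex for 5-HT. Buffer is Tris- or HEPES-buffered salt medium with glucose, ascorbate and nialamide, pH 7.4 at 37 °C. Preincubated 10 min at 37 °C with compound. Uptake started with [3H]NE 100–300 nM, [3H]DA 50–300 nM or [3H]5-HT 100–200 nM, incubated 3 min (DA) or 6–10 min (NE, 5-HT). Blanks held on ice. Filtered, counted by scintillation.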

[14] = biological target: Sodium-dependent dopamine transporter (Rattus norvegicus) (UniProt P23977); assay: Ability to inhibit the uptake of [3H]dopamine (DA) 0.1 uM concentration at rat brain synaptosomes; type: functional, subcellular; method in brief: as §4
[15] = biological target: Sodium-dependent serotonin transporter (Rattus norvegicus) (UniProt P31652); assay: Ability to inhibit the uptake of [3H]- serotonin(5-HT) 0.1 uM concentration at rat brain synaptosomes; type: functional, subcellular; method in brief: as §4
Mus musculus [16] = assay: as §3; type: functional, organism-based; method in brief: as §1; remark: listed apart in the source
Mus musculus [17] = assay: Ability to antagonise intraperitoneal administration; weakly active (>=10% and <=30% antagonism) at 30 mg/kg is represented as >30; type: functional; conditions: ip; method in brief: as §1
Mus musculus [18] = assay: Ability to antagonise intraperitoneal dose; inactive (<10% antagonism) at 30 mg/kg is represented as I-30.; type: functional, organism-based; set-up: dose 30 mg/kg; method in brief: as §1
Rattus norvegicus [19] = organism: Rattus norvegicus; assay: Ability to inhibit the uptake of tritiated dopamine (DA) 1 uM concentration; type: functional
Method in brief: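 Rat brain synaptosomal [3H]dopamine uptake: striatal P2 fraction, test compound at 1.00 μM. Preincubated at 37 °C, then 50–300 nM [3H]DA for 3 min. Blanks on ice. Filtration and scintillation counting; percent inhibition of control uptake.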

Mus musculus [20] = organism: Mus musculus; assay: Gross behavioral effects ascertained in mice; C indicates overt convulsant; type: functional, organism-based; method in brief: as §2
Rattus norvegicus [21] = organism: Rattus norvegicus; assay: Ability to inhibit the uptake of tritiated norepinephrine (NE) at 0.1 uM concentration; type: functional; method in brief: as §4
[22] = biological target: Sodium-dependent serotonin transporter (Rattus norvegicus) (UniProt P31652); assay: Inhibition of tritiated serotonin(5-HT) uptake at 0.1 uM concentration; type: functional; method in brief: as §4

Chain of Norepinephrine transporter (Rattus norvegicus) (Q9WTR4 as listed by the source): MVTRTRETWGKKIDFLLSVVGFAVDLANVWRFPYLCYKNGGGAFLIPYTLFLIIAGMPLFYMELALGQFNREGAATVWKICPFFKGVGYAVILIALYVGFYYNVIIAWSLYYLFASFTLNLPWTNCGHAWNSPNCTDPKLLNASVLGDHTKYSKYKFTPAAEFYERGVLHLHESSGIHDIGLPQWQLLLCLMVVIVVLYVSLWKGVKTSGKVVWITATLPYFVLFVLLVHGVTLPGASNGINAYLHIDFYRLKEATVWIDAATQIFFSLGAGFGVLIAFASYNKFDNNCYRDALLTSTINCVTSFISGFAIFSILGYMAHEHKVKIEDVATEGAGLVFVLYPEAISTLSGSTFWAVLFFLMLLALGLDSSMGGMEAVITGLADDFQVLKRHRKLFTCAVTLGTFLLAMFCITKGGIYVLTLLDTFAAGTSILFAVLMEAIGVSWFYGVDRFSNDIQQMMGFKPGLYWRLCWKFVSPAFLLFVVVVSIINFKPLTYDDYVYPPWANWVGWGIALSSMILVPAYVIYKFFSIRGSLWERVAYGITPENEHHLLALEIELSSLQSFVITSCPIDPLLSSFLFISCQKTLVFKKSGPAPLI
Chain of Norepinephrine transporter (Q9WTR4 whole entry): as the sequence (Q9WTR4 as listed by the source) above
Chain of Sodium-dependent dopamine transporter (Rattus norvegicus) (P23977 whole entry): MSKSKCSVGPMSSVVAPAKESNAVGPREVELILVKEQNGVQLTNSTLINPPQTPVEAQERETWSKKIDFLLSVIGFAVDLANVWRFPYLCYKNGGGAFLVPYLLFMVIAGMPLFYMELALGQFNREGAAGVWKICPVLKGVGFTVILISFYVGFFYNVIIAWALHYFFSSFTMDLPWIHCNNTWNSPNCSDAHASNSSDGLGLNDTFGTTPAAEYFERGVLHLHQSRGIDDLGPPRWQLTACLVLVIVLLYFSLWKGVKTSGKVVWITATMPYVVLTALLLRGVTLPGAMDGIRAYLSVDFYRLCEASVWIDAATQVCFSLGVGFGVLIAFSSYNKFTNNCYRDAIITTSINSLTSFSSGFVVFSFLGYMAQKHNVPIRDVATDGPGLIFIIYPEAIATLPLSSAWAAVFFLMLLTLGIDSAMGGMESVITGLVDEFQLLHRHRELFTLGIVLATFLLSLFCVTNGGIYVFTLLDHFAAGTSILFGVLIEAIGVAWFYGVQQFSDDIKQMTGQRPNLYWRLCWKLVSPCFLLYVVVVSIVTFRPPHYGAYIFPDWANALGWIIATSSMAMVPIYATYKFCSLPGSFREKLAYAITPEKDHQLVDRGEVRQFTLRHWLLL
Chain of Sodium-dependent dopamine transporter (P23977 whole entry): as above
Chain of Sodium-dependent serotonin transporter (Rattus norvegicus) (P31652 whole entry): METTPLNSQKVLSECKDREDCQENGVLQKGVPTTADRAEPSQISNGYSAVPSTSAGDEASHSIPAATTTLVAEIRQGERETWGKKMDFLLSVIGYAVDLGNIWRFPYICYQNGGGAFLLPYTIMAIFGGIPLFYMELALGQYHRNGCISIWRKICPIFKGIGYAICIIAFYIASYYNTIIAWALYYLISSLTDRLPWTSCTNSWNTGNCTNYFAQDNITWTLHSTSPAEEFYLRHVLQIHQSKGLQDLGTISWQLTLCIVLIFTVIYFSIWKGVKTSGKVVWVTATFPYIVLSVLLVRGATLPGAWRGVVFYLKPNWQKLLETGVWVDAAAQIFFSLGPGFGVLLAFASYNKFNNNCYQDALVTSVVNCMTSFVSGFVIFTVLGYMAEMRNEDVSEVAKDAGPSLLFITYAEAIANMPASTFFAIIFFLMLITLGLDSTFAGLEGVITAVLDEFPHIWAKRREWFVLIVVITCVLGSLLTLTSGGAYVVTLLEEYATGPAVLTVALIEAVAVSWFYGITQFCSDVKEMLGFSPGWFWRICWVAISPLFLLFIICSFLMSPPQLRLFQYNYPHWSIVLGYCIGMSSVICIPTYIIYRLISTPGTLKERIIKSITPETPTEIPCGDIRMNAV
Chain of D(2) dopamine receptor (P61169 whole entry): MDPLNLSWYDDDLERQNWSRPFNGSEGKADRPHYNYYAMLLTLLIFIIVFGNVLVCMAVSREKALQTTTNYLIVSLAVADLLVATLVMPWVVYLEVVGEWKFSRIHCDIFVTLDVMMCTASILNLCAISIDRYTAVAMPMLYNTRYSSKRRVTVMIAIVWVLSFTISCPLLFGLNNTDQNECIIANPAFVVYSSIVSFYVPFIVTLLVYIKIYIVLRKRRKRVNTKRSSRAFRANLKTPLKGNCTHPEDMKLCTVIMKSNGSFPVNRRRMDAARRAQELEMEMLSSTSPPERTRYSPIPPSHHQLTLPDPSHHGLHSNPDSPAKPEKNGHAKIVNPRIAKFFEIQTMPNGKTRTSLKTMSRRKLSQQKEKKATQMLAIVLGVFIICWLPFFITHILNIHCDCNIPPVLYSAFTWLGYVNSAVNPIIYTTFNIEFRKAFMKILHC
Chain of D(1A) dopamine receptor (P18901 whole entry): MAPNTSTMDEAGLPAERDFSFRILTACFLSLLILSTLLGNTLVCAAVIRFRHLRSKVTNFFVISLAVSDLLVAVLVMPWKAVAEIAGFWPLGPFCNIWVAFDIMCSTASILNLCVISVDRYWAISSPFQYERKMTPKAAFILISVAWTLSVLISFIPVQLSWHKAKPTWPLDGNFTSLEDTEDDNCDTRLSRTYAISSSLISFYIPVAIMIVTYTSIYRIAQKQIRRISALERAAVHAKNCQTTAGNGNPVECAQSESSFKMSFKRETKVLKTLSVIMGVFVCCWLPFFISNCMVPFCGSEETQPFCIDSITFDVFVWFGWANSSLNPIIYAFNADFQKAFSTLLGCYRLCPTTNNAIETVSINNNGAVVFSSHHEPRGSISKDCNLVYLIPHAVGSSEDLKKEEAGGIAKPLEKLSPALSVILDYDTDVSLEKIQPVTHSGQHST

Br.Fc1ccc([C@@H]2CN3CCC[C@@H]3c3cc(F)ccc32)cc1
Ki [1]: 0.55 nM
Ki [2]: 7.7 nM
Ki [3]: 536 nM
inhibition [4]: 25%
ED50 (Mus musculus [5]): > 30 mg/kg
inhibition [6]: -6%
Ki (D(2) dopamine receptor): 241 nM
inhibition [7]: 0%
ED50 (Mus musculus [8]): 0.05 mg/kg
behavior (Mus musculus [9]): Partial stimulant
Ki (D(1A) dopamine receptor): 183 nM
Ki [10]: 7.4 nM

C[C@@]12CCCN1C[C@H](c1ccccc1)c1ccccc12
Ki [1]: 24 nM
Ki [2]: 40 nM
ED50 (Mus musculus [5]): 9.2 mg/kg
behavior (Mus musculus [11]): Weak/Overt convulsant
ED50 (Mus musculus [8]): 3.8 mg/kg

c1ccc([C@@H]2CN3CC[C@@H]4CCCC[C@@]43c3ccccc32)cc1
ED50 (Mus musculus [12]): inactive
inhibition [13]: 0%
behavior (Mus musculus [9]): Weak
inhibition [14]: 33%
inhibition [15]: 4%
ED50 (Mus musculus [16]): inactive

Cl.c1ccc([C@@H]2CN3CCC[C@H]3c3ccccc32)cc1
ED50 at 30 mg/kg (Mus musculus [17]): > 30 mg/kg
Ki [2]: 160 nM

O=[N+]([O-])c1ccc([C@@H]2CN3CCC[C@H]3c3ccccc32)cc1
ED50 at 30 mg/kg (Mus musculus [17]): > 30 mg/kg
ED50 (Mus musculus [5]): > 30 mg/kg
inhibition [13]: 10%
behavior (Mus musculus [9]): Weak
inhibition [14]: 21%
inhibition [15]: 25%

c1ccc2c(c1)CCN1CCC[C@@H]21
ED50 (Mus musculus [18]): inactive
behavior (Mus musculus [11]): Weak/Overt convulsant
Inhibition (Rattus norvegicus [19]): 18%
inhibition [13]: 1%
inhibition [15]: -10%
ED50 (Mus musculus [16]): inactive

F[C@@]1(c2ccccc2)CN2CCC[C@H]2c2ccccc21
ED50 at 30 mg/kg (Mus musculus [17]): > 30 mg/kg
Ki [1]: ~100 nM
ED50 (Mus musculus [5]): > 30 mg/kg
behavior (Mus musculus [11]): Weak/Overt convulsant
inhibition [14]: 22%
inhibition [15]: -3%

C[C@H]1[C@@H](c2ccccc2)c2ccccc2[C@@H]2CCCN21
ED50 (Mus musculus [5]): > 60 mg/kg
ED50 (Mus musculus [12]): inactive
inhibition [13]: 0%
behavior (Mus musculus [9]): Weak
inhibition [14]: 3%
inhibition [15]: 3%

c1ccc([C@@]23CCCN2CCc2ccccc23)cc1
ED50 (Mus musculus [5]): > 60 mg/kg
ED50 (Mus musculus [12]): inactive
behavior (Mus musculus [11]): Weak/Overt convulsant
inhibition [13]: 4%
inhibition [14]: 0%
inhibition [15]: 4%

Br.COc1cc2c(cc1OC)[C@@H]1CCCN1C[C@H]2c1ccccc1
ED50 at 30 mg/kg (Mus musculus [17]): > 30 mg/kg
Ki [2]: 106 nM
ED50 (Mus musculus [18]): inactive
behavior (Mus musculus [20]): Convulsant
Inhibition (Rattus norvegicus [21]): 16%
Ki (D(2) dopamine receptor): 400 nM
Ki (D(1A) dopamine receptor): 452 nM
inhibition [22]: 10%

— ChEMBL document CHEMBL1123812, “Pyrroloisoquinoline antidepressants. 2. In-depth exploration of structure-activity relationships” (J Med Chem, 1987)
